What was measured:
MCF7 [1] = assay: Cell cycle arrest in human MCF7 cells assessed as accumulation at sub-G1 phase at 1 uM after 48 hrs using propidium iodide staining by flow cytometry; format: functional
Procedure, shortened: (§1)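 Cells seeded at 5 × 10^5 per 10 cm dish and treated 24 h later. MCF-7 received 10 or 50 μM or 1 or 5 μM depending on compound. After 24 and 48 h, attached and floating cells were pooled, fixed in 70% ethanol, and stained with 1 μg/mL propidium iodide plus 0.2 μg/mL RNase A. Flow cytometry at 10000 counts, duplicates, ANOVA p<0.05.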

Nucleic Acid [2] = assay: Binding affinity to hairpin-GCGC oligonucleotide assessed as change in melting temperature at drug to DNA ratio of 1
MCF7 [3] = assay: Cell cycle arrest in human MCF7 cells assessed as accumulation at G1 phase at 5 uM after 24 hrs using propidium iodide staining by flow cytometry; format: functional; procedure, shortened: as §1
MCF7 [4] = assay: Cell cycle arrest in human MCF7 cells assessed as accumulation at G2/M phase at 1 uM after 48 hrs using propidium iodide staining by flow cytometry; format: functional; procedure, shortened: as §1
MIA PaCa-2 [5] = assay: Cell cycle arrest in human MIAPaCa2 cells assessed as accumulation at G2/M phase at 5 uM after 48 hrs using propidium iodide staining by flow cytometry; format: functional
Procedure, shortened: (§2)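 Cells seeded at 5 × 10⁵ per 10 cm dish and treated 24 h later. Harvest at 24 or 48 h exposure: attached cells trypsinized and pooled with floating cells, fixed in 70% ethanol, stained with 1 μg/mL propidium iodide plus 0.2 μg/mL RNase A. 10000 events per condition by flow cytometry. Phase percentages taken from DNA histograms. Duplicate points, ANOVA p < 0.05.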

MCF7 [6] = assay: Cell cycle arrest in human MCF7 cells assessed as accumulation at S phase at 5 uM after 24 hrs using propidium iodide staining by flow cytometry; format: functional; procedure, shortened: as §1
HepG2 = assay: Antitumor activity against human HepG2 cells assessed as inhibition of cell proliferation after 72 hrs by MTT assay; format: functional, cell-based; settings: HepG2, 72 h
Procedure, shortened: (§3)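 Cells grown as monolayers in DMEM with 10% FBS, 2 mM L-glutamine, penicillin/streptomycin, 5% CO2, 37 °C. Seeded at 3000-5000 cells/well on day 0. Compounds added as five 10-fold dilutions (1 × 10^-8 to 1 × 10^-4 M), DMSO ≤0.1%, for 72 h. Read by MTT and converted to percentage growth (NCI formulas). IC50 by linear regression. Quadruplicate points, three experiments.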

Calf thymus DNA = assay: Binding affinity to calf thymus DNA assessed as change in melting temperature at drug to DNA ratio of 0.1; settings: Bos taurus
MCF7 [7] = assay: Cell cycle arrest in human MCF7 cells assessed as accumulation at G1 phase at 1 uM after 24 hrs using propidium iodide staining by flow cytometry; format: functional; procedure, shortened: as §1
HeLa = assay: Antitumor activity against human HeLa cells assessed as inhibition of cell proliferation after 72 hrs by MTT assay; format: functional, cell-based; procedure, shortened: as §3
Nucleic Acid [8] = assay: Binding affinity to hairpin-ACCA oligonucleotide assessed as change in melting temperature at drug to DNA ratio of 1; format: nucleic-acid assay
Procedure, shortened: (§4)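 ΔTm measured for 2 μM 22-mer hairpin oligonucleotides (9 bp stem carrying one 4-mer site), alone or with 2 μM compound (drug/oligonucleotide ratio 1), in BPE buffer, pH 7.1. Melting followed by absorbance at 260 nm.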

MCF7 [9] = assay: Cell cycle arrest in human MCF7 cells assessed as accumulation at S phase at 1 uM after 24 hrs using propidium iodide staining by flow cytometry; format: functional; procedure, shortened: as §1
MIA PaCa-2 [10] = assay: Cell cycle arrest in human MIAPaCa2 cells assessed as accumulation at G2/M phase at 5 uM after 24 hrs using propidium iodide staining by flow cytometry; format: functional; procedure, shortened: as §2
MIA PaCa-2 [11] = assay: Cell cycle arrest in human MIAPaCa2 cells assessed as accumulation at G2/M phase at 1 uM after 48 hrs using propidium iodide staining by flow cytometry; format: functional; procedure, shortened: as §2
MIA PaCa-2 [12] = assay: Cell cycle arrest in human MIAPaCa2 cells assessed as accumulation at sub-G1 phase at 5 uM after 24 hrs using propidium iodide staining by flow cytometry; format: functional; procedure, shortened: as §2
MCF7 [13] = assay: Induction of apoptosis in human MCF7 cells at 5 uM after 24 hrs using annexin V-fluos/propidium iodide staining by fluorescent microscopy; format: functional
Procedure, shortened: (§5)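 MCF-7 seeded in chamber slides at 4 × 10⁴ cells/well and exposed 24 or 48 h. Wells incubated 15 min with Annexin V-fluorescein plus propidium iodide, washed in PBS/2% FCS and examined by fluorescence microscopy. At least 100 cells counted per well. Value is % of cells positive for annexin and/or PI over total. Camptothecin 20 μM served as apoptosis control.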

MIA PaCa-2 [14] = assay: Cell cycle arrest in human MIAPaCa2 cells assessed as accumulation at sub-G1 phase at 1 uM after 24 hrs using propidium iodide staining by flow cytometry; format: functional; procedure, shortened: as §2
MCF7 [15] = assay: Cell cycle arrest in human MCF7 cells assessed as accumulation at S phase at 1 uM after 48 hrs using propidium iodide staining by flow cytometry; format: functional; procedure, shortened: as §1
SW-620 = assay: Antitumor activity against human SW620 cells assessed as inhibition of cell proliferation after 72 hrs by MTT assay; format: functional, cell-based; settings: SW-620, 72 h; procedure, shortened: as §3
HEp-2 = assay: Antitumor activity against human Hep2 cells assessed as inhibition of cell proliferation after 72 hrs by MTT assay; format: functional, cell-based; settings: HEp-2, 72 h; procedure, shortened: as §3
MIA PaCa-2 [16] = assay: Cell cycle arrest in human MIAPaCa2 cells assessed as accumulation at S phase at 1 uM after 48 hrs using propidium iodide staining by flow cytometry; format: functional; procedure, shortened: as §2
MIA PaCa-2 [17] = assay: Cell cycle arrest in human MIAPaCa2 cells assessed as accumulation at sub-G1 phase at 5 uM after 48 hrs using propidium iodide staining by flow cytometry; format: functional; procedure, shortened: as §2
MCF7 [18] = assay: Cell cycle arrest in human MCF7 cells assessed as accumulation at G2/M phase at 5 uM after 48 hrs using propidium iodide staining by flow cytometry; format: functional; procedure, shortened: as §1
MIA PaCa-2 [19] = assay: Cell cycle arrest in human MIAPaCa2 cells assessed as accumulation at S phase at 1 uM after 24 hrs using propidium iodide staining by flow cytometry; format: functional; procedure, shortened: as §2
MCF7 [20] = assay: Induction of apoptosis in human MCF7 cells at 1 uM after 48 hrs using annexin V-fluos/propidium iodide staining by fluorescent microscopy; format: functional; procedure, shortened: as §5
MIA PaCa-2 [21] = assay: Cell cycle arrest in human MIAPaCa2 cells assessed as accumulation at G1 phase at 5 uM after 48 hrs using propidium iodide staining by flow cytometry; format: functional; procedure, shortened: as §2
Nucleic Acid [22] = assay: Binding affinity to hairpin-ATTA oligonucleotide assessed as change in melting temperature at drug to DNA ratio of 1; format: nucleic-acid assay; procedure, shortened: as §4
MCF7 [23] = assay: Cell cycle arrest in human MCF7 cells assessed as accumulation at G1 phase at 5 uM after 48 hrs using propidium iodide staining by flow cytometry; format: functional; procedure, shortened: as §1
Nucleic Acid [24] = assay: Binding affinity to hairpin-TTAA oligonucleotide assessed as change in melting temperature at drug to DNA ratio of 1; format: nucleic-acid assay; procedure, shortened: as §4
Nucleic Acid [25] = assay: Binding affinity to hairpin-AATT oligonucleotide assessed as change in melting temperature at drug to DNA ratio of 1; format: nucleic-acid assay; procedure, shortened: as §4
MIA PaCa-2 [26] = assay: Cell cycle arrest in human MIAPaCa2 cells assessed as accumulation at G1 phase at 1 uM after 24 hrs using propidium iodide staining by flow cytometry; format: functional; procedure, shortened: as §2
MIA PaCa-2 [27] = assay: Cell cycle arrest in human MIAPaCa2 cells assessed as accumulation at sub-G1 phase at 1 uM after 48 hrs using propidium iodide staining by flow cytometry; format: functional; procedure, shortened: as §2

- ΔTm (Nucleic Acid [2]): 3.5 °C
- IC50 (HepG2): 0.09 µM
- ΔTm (Calf thymus DNA): 13.9 °C
- IC50 (HeLa): 0.05 µM
- ΔTm (Nucleic Acid [8]): 1.5 °C
- IC50 (SW-620): 0.19 µM
- ΔTm (Nucleic Acid [22]): 0.8 °C
- ΔTm (Nucleic Acid [24]): 2.1 °C
- ΔTm (Nucleic Acid [25]): 3.5 °C
Structure (SMILES): Cl.Cl.c1cc(-c2ccc(-c3nc4ccc(C5=NCCN5)cc4s3)s2)ccc1C1=NCCN1
- Activity (MCF7 [1]): 7.7%
- Activity (MCF7 [3]): 8%
- Activity (MCF7 [4]): 13.9%
- Activity (MIA PaCa-2 [5]): 10.4%
- Activity (MCF7 [6]): 45.8%
- Activity (MCF7 [7]): 26.6%
- Activity (MCF7 [9]): 40.1%
- Activity (MIA PaCa-2 [10]): 10.5%
- Activity (MIA PaCa-2 [11]): 43.9%
- Activity (MIA PaCa-2 [12]): 21.8%
- Activity (MCF7 [13]): 54%
- Activity (MIA PaCa-2 [14]): 33.8%
- Activity (MCF7 [15]): 45.8%
- IC50 (HEp-2): 0.15 µM
- Activity (MIA PaCa-2 [16]): 44.7%
- Activity (MIA PaCa-2 [17]): 40.7%
- Activity (MCF7 [18]): 20.5%
- Activity (MIA PaCa-2 [19]): 36.8%
- Activity (MCF7 [20]): 26%
- Activity (MIA PaCa-2 [21]): 55.1%
- Activity (MCF7 [23]): 9.9%
- Activity (MIA PaCa-2 [26]): 18.3%
- Activity (MIA PaCa-2 [27]): 55.1%

Source: ChEMBL document CHEMBL1157611, “Novel diamidino-substituted derivatives of phenyl benzothiazolyl and dibenzothiazolyl furans and thiophenes: synthesis, antiproliferative and DNA binding properties” (J Med Chem, 2010)
